Drawing on ChEMBL document CHEMBL1121464, “14-(Arylhydroxyamino)codeinones and derivatives as analgetics and antagonists” (1980), this text covers ED50 and Analgesia for 15 molecules.

In assay [1] the test system is Mus musculus. Description: Tested for analgesic activity using writhing test in mice at 20 mg/kg upon subcutaneous administration. It is filed as functional. The conditions noted are these: sc. In general terms: Writhing tests count abdominal constrictions after an irritant is injected.
For assay [2], the system named is Mus musculus. Description: Tested for antagonistic activity using Straub tail test in mice at 20 mg/kg upon subcutaneous administration. Conditions: sc. It is filed as functional.
For assay [3], the species on record is Mus musculus. Description: Maximum percent analgesia using tail flick test in mice. It is filed as functional. In short, it runs like this:
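Young male Swiss mice (ca. 35 g) restrained in cylinders, with the tail exposed to 54 °C water. Reaction time (shorter of a pair) taken pre-dose and every 15 min to 2 h. Naive non-responders under 2.2 s excluded; 5 s cutoff. Dosed ip at 20 mg/kg in propylene glycol or water, 9–11 mice per group. […] Analgesia defined as PRT >2.6 s; the value is the peak percentage of analgesic mice at any time point.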

For assay [4], the system named is Mus musculus. Description: Tested for analgesic activity using writhing test in mice at 20 mg/kg upon subcutaneous administration; Inactive. It is filed as functional, organism-based. Also on record: dose 20 mg/kg.
Assay [5] has as its system Mus musculus. Description: Tested for antagonistic activity using Straub tail test in mice at 20 mg/kg upon subcutaneous administration; Inactive. It is filed as functional, organism-based. Also on record: dose 20 mg/kg.

Where “and” joins values, the source holds several entries; their conditions need not be identical. Equal entries are not always repeated. Calls of active or inactive are those of the source. A value given as a limit tells only on which side of the number the result lay.

In general, ED50 refers to the midpoint of the dose-response relation. Regarding `COc1ccc2c3c1OC1C(=O)C=CC4(N(O)c5ccccc5)C(C2)N(C)CCC314` (centres undefined), the ED50 was 1.45 mg/kg in the assay on Mus musculus [1] and greater than 20 mg/kg with Mus musculus [2]. In the assay filed under Mus musculus [3], this molecule returned an Analgesia of 20%.

As for `COc1ccc2c3c1OC1C(=O)CCC4(Nc5ccccc5)C(C2)N(CC2CC2)CCC314` (centres undefined), the ED50 in the assay with Mus musculus [1] is roughly 40 mg/kg; in the assay on Mus musculus [2], roughly 10.5 mg/kg. The molecule further registered an Analgesia in the assay filed under Mus musculus [3] of 10%.

On to `C=CCN1CC[C@]23c4c5ccc(O)c4O[C@H]2C(=O)CC[C@@]3(O)[C@H]1C5` [NALOXONE], for which the ED50 entry in the assay with Mus musculus [4] was “inactive”. For the same molecule, in the assay listed under Mus musculus [3], the Analgesia is 32%.

As for `COc1ccc2c(c1O)C13CCN(C)C(C2)C12C=CC(=O)C3ON2c1ccccc1` (centres undefined), the ED50 in the assay with Mus musculus [1] was 1.87 mg/kg; with Mus musculus [2], greater than 40 mg/kg. For the same molecule, the Analgesia in the assay listed under Mus musculus [3] turned out to be 50%.

Regarding `COc1ccc2c3c1OC1C(=O)CCC4(Nc5ccccc5)C(C2)N(C)CCC314` (centres undefined), the ED50 was 1.04 mg/kg in the assay on Mus musculus [1] and greater than 40 mg/kg with Mus musculus [2]. In the assay filed under Mus musculus [3], the Analgesia is on record as 10%.

For `COc1ccc2c(c1O)C13CCN(CC4CC4)C(C2)C12C=CC(=O)C3ON2c1ccccc1` (centres undefined), the ED50 in the assay with Mus musculus [1] and with Mus musculus [2] was greater than 40 mg/kg throughout. In addition, the Analgesia in the assay listed under Mus musculus [3] is recorded as 20%.

For the molecule `COc1ccc2c(c1O)C13CCN(C)C(C2)C12C=CC(=O)C3ON2c1ccc(F)cc1` (centres undefined), the ED50 with Mus musculus [1] is 2.53 mg/kg; in the assay on Mus musculus [2], greater than 40 mg/kg. Moreover, in the assay filed under Mus musculus [3], the Analgesia came to 90%.

`COc1ccc2c3c1OC1C(=O)CCC4(Nc5ccc(F)cc5)C(C2)N(CC2CC2)CCC314` (centres undefined): the figures for the ED50 with Mus musculus [1] and with Mus musculus [2] were roughly 25 mg/kg and roughly 5 mg/kg, respectively. The molecule further yielded an Analgesia in the assay filed under Mus musculus [3] of 32%.

`COc1ccc2c3c1OC1C(=O)C=CC4(NO)C(C2)N(C)CCC314` (centres undefined): the ED50 with Mus musculus [1] is 5 mg/kg; in the assay on Mus musculus [2], greater than 20 mg/kg. In the assay filed under Mus musculus [3], the Analgesia is 10% and 20%.

In the case of `COc1ccc2c3c1OC1C(=O)C=CC4(N(O)c5ccc(F)cc5)C(C2)N(C)CCC314` (centres undefined), the ED50 was 0.71 mg/kg in the assay with Mus musculus [1] and greater than 40 mg/kg in the assay on Mus musculus [2]. Also, the Analgesia in the assay filed under Mus musculus [3] came out at 30%.

In turn, `CN1CC[C@]23c4c5ccc(O)c4O[C@H]2[C@@H](O)C=C[C@H]3[C@H]1C5` [MORPHINE] registered an ED50 in the assay on Mus musculus [1] of 0.26 mg/kg. Also, in the assay on Mus musculus [5], the ED50 entry was “inactive”. This molecule registered an Analgesia in the assay filed under Mus musculus [3] of 80%.

`COc1ccc2c3c1OC1C(=O)C=CC4(N(O)c5ccccc5)C(C2)N(CC2CC2)CCC314` (centres undefined): the ED50 is greater than 40 mg/kg in the assay on Mus musculus [1] and roughly 7 mg/kg in the assay with Mus musculus [2]. Moreover, in the assay listed under Mus musculus [3], the Analgesia is listed as 32%.

On to `COc1ccc2c(c1O)C13CCN(CC4CC4)C(C2)C12C=CC(=O)C3ON2c1ccc(F)cc1` (centres undefined), for which the ED50 is roughly 31 mg/kg in the assay with Mus musculus [1] and greater than 40 mg/kg in the assay on Mus musculus [2]. The molecule also returned an Analgesia in the assay filed under Mus musculus [3] of 20%.

Take `COc1ccc2c3c1OC1C(=O)C=CC4(N(O)c5ccc(F)cc5)C(C2)N(CC2CC2)CCC314` (centres undefined): the ED50 was roughly 40 mg/kg with Mus musculus [1] and 12 mg/kg in the assay on Mus musculus [2]. In the assay filed under Mus musculus [3], the Analgesia was determined as 32%.

`COc1ccc2c3c1OC1C(=O)CCC4(Nc5ccc(F)cc5)C(C2)N(C)CCC314` (centres undefined): the ED50 with Mus musculus [1] is 0.76 mg/kg; in the assay on Mus musculus [2], greater than 40 mg/kg. The molecule also returned an Analgesia in the assay listed under Mus musculus [3] of 10%.
